The source of these data is paper PMC3700807 (Planta medica, 2011).

For orientation: IC50 means the concentration at which inhibition is half-maximal. A word on the IC90: it is the concentration needed for an effect of 90%. For orientation: MIC means the least concentration at which growth counts as inhibited. By MBC is commonly meant the smallest concentration meeting the test's criterion for killing. For orientation: pKa means the pH at which an ionisable group is half protonated.

The test system of data set [1] is Candida albicans (ATCC 90028). The experiment in a line: Antimicrobial susceptibility assay, C. albicans. The class given is cell-based. Particulars: Candida albicans. An outline of the steps:
(§1)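 Yeasts were tested by a modified CLSI broth-dilution method, with growth monitored by optical density. Amphotericin B was the drug control in each assay. IC50 (50% inhibition vs controls) was curve-fitted from duplicate readings. MIC is the lowest concentration allowing no detectable growth. For MFC, 5 μL from each clear well was plated on agar and incubated until growth was seen.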

In data set [2] the test system is Leishmania donovani axenic amastigotes. The experiment in a line: Antileishmanial assay, axenic amastigotes. Format: cell-based. Particulars: for IC90: Leishmania donovani, 72 h, read-out: Leishmania donovani Axenic Amastigotes IC90; for Leishmania donovani Axenic Amastigotes IC50: 37 °C, 72 hours, mean ± S.D. of three observations.
For data set [3], the system named is Cryptococcus neoformans (ATCC 90113). The experiment in a line: Antimicrobial susceptibility assay, C. neoformans. Particulars: Cryptococcus neoformans. The class given is cell-based. An outline of the steps: as §1
The nature of data set [4]: Cytotoxicity to PMA transformed THP1 cells. The class given is cell-based. Particulars: human.
Data set [5] deals with Leishmania donovani amastigotes in THP1 macrophage cultures. The experiment in a line: Antileishmanial macrophage-amastigote assay. Particulars: mean ± S.D. of three observations; for IC50: Leishmania donovani, THP-1, read-out: Leishmania donovani Macrophage-Amastigotes IC50, amastigotes in THP1 macrophage cultures. Format: cell-based.
Data set [6] concerns Aspergillus fumigatus (ATCC 204305). The experiment in a line: Antimicrobial susceptibility assay, A. fumigatus. Format: cell-based. Particulars: Aspergillus fumigatus. An outline of the steps:
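Broth-dilution susceptibility test in medium with 5% Alamar Blue for growth detection. Amphotericin B was the drug control in each assay. IC50 (50% inhibition vs controls) was curve-fitted from duplicate readings. MIC is the lowest concentration with no detectable growth. For MFC, 5 μL from each clear well was moved to agar and incubated until growth appeared.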

The subject of data set [7] is Plasmodium falciparum W2 (chloroquine-resistant clone). The experiment in a line: In vitro antiplasmodial assay. The class given is cell-based. Particulars: Plasmodium falciparum, W2, read-out: P. falciparum W2 IC50.
The test system of data set [8] is Plasmodium falciparum D6 (chloroquine-sensitive clone). The experiment in a line: In vitro antiplasmodial assay. The class given is cell-based. Conditions: Plasmodium falciparum, D6, read-out: P. falciparum D6 IC50.
Data set [9] relates to Mycobacterium intracellulare (ATCC 23068). The experiment in a line: Antimicrobial susceptibility assay, M. intracellulare. Format: cell-based. Conditions: Mycobacterium intracellulare. Summed up:
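Mycobacterium intracellulare (ATCC 23068) was tested by a modified broth susceptibility method, with growth detected in medium containing 5% Alamar Blue. IC50 was fitted against untreated controls from duplicate readings. MIC was taken as the lowest concentration with no detectable growth. For MBC, clear wells were subcultured onto agar and incubated until growth appeared. Ciprofloxacin was included as the drug control in each assay.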

The subject of data set [10] is Staphylococcus aureus (ATCC 29213). The experiment in a line: Antimicrobial susceptibility assay, S. aureus. Conditions: Staphylococcus aureus. Format: cell-based. Summed up: (§2)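 Bacteria were tested by a modified CLSI broth-dilution method, with growth read as optical density. Ciprofloxacin was the drug control in each assay. IC50 (50% inhibition relative to controls) was fitted from duplicate readings. MIC is the lowest concentration with no detectable growth. For MBC, 5 μL from each clear well was transferred to agar and incubated until growth appeared.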

Data set [11] has as its system methicillin-resistant S aureus (MRSA, ATCC 33591). The experiment in a line: Antimicrobial susceptibility assay, MRSA. Format: cell-based, Staphylococcus aureus. Particulars: Staphylococcus aureus, ATCC33591|MRSA. Summed up:
as §2

For data set [12], the system named is Plasmodium falciparum D6 (chloroquine-sensitive clone). Conditions: data reported previously; cited from earlier work.
Data set [13] deals with Plasmodium falciparum W2 (chloroquine-resistant clone). Particulars: data reported previously; cited from earlier work.
Another data set concerns VERO cells. Conditions: VERO cells cytotoxicity; data reported previously; cited from earlier work.
For data set [14], the system named is Leishmania donovani promastigotes. The experiment in a line: Antileishmanial assay, promastigotes. Format: cell-based. Particulars: for IC90: Leishmania donovani, 72 h, read-out: Leishmania donovani Promastigotes IC90; for Leishmania donovani Promastigotes IC50: 26 °C, 72 hours, mean ± S.D. of three observations.
For data set [15] the following is noted: quoted as basis for basifying to pH 11; no reference given; cited from earlier work.

≈ marks a conversion by molar mass, not a printed value.

With `C[C@@H]1[C@H](O)[C@@H](C)/C=C/C=C/C=C/C=C/C=C/C=C/C=C/[C@H](O[C@@H]2O[C@H](C)[C@@H](O)[C@H](N)[C@@H]2O)C[C@@H]2O[C@](O)(C[C@@H](O)C[C@@H](O)[C@H](O)CC[C@@H](O)C[C@@H](O)CC(=O)O[C@H]1C)C[C@H](O)[C@H]2C(=O)O` [Amphotericin B, reference compound], the IC50 in data set [1] (ATCC90028, read-out: C. albicans IC50) was found to be 0.13 µg/mL (≈ 0.141 µM); in [3] (ATCC90113, read-out: C. neoformans IC50) it was 0.32 µg/mL (≈ 0.346 µM); in [4] (PMA transformed THP1 cells), 3.34 ± 0.41 µg/mL (≈ 3.61 µM); in [5], 0.14 ± 0.02 µg/mL (≈ 0.152 µM); in data set [6] (ATCC204305, read-out: A. fumigatus IC50), 0.72 µg/mL (≈ 0.779 µM). The MFC was determined as 0.63 µg/mL (≈ 0.682 µM) in data set [1] (ATCC90028, read-out: C. albicans MFC); 1.25 µg/mL (≈ 1.35 µM) in data set [3] (ATCC90113, read-out: C. neoformans MFC); 2.5 µg/mL (≈ 2.71 µM) in data set [6] (ATCC204305, read-out: A. fumigatus MFC). The IC90 is 0.97 ± 0.14 µg/mL (≈ 1.05 µM) in data set [2] and 8.05 ± 1.33 µg/mL (≈ 8.71 µM) in data set [4] (PMA transformed THP1 cells). Moreover, the MIC was 1.25 µg/mL (≈ 1.35 µM) in [3] (ATCC90113, read-out: C. neoformans MIC) and 1.25 µg/mL (≈ 1.35 µM) in [6] (ATCC204305, read-out: A. fumigatus MIC).
In the case of `C[C@@H]1CC[C@H]2[C@@H](C)C(=O)O[C@@H]3O[C@@]4(C)CC[C@@H]1[C@]32OO4` [Artemisinin], the IC50 amounted to 0.017 µg/mL (≈ 0.0602 µM) in data set [7] and 0.016 µg/mL (≈ 0.0567 µM) in [8].
The like results for `CCN(CC)CCCC(C)Nc1ccnc2cc(Cl)ccc12` (stereo not shown) [Chloroquine] were, in that order, 0.14 µg/mL (≈ 0.438 µM) and 0.017 µg/mL (≈ 0.0531 µM).
`O=C(O)c1cn(C2CC2)c2cc(N3CCNCC3)c(F)cc2c1=O` [Ciprofloxacin, reference compound]: the IC50 in data set [9] (ATCC23068, read-out: M. intracellulare IC50) was 0.25 µg/mL (≈ 0.754 µM); in data set [10] (ATCC29213, read-out: S. aureus IC50), 0.1 µg/mL (≈ 0.302 µM); in data set [11] (read-out: MRSA IC50) it was 0.08 µg/mL (≈ 0.241 µM). Further, the MBC was over 20 µg/mL in [9] (ATCC23068, read-out: M. intracellulare MBC); over 20 µg/mL in [10] (ATCC29213, read-out: S. aureus MBC); 1 µg/mL (≈ 3.02 µM) in [11] (read-out: MRSA MBC). For the same compound, the MIC in data set [9] (ATCC23068, read-out: M. intracellulare MIC) stood at 0.5 µg/mL (≈ 1.51 µM); in data set [11] (read-out: MRSA MIC), 0.25 µg/mL (≈ 0.754 µM).
As to `C[C@@H]1N[C@H](CCCCCCCCCCc2cc(CCCCCCCCCC[C@@H]3CC[C@H](O)[C@@H](C)N3)c3[n+](c2)CCC3)CC[C@H]1O` [Compound 2, prosopilosidine], the “P. falciparum D6 IC50” value in [12] is 0.039 ± 0.002 µg/mL. For the same compound, the concentration for an effect of 90% (IC90) is 25.4 ± 5.3 µg/mL in data set [2], over 20 µg/mL in [4] (PMA transformed THP1 cells) and 4.17 ± 0.54 µg/mL in data set [14]. In addition, the “P. falciparum W2 IC50” value in data set [13] is 0.095 ± 0.002 µg/mL. The figures for the half-inhibitory concentration (IC50) in data set [4] (PMA transformed THP1 cells) and in data set [5] were 9.49 ± 2.25 µg/mL and 3.23 ± 0.54 µg/mL, respectively. In addition, in the data set on VERO cells, the “VERO IC50” value was over 23.8 µg/mL.
Regarding `C[C@@H]1N[C@H](CCCCCCCCCCC2=C[C@@H](CCCCCCCCCC[C@@H]3CC[C@@H](O)[C@H](C)N3)[C@@H]3CCCN3C2)CC[C@H]1O` [Compound 3, prosopilosine], in data set [2], the “Leishmania donovani Axenic Amastigotes IC50” value was found to be 0.98 ± 0.12 µg/mL and the IC90 came to 6.49 ± 0.84 µg/mL (≈ 10.3 µM). In data set [4], this compound came in with a 50% inhibitory concentration (IC50) of 2.33 ± 0.51 µg/mL (≈ 3.7 µM) and an IC90 of 3.89 ± 0.51 µg/mL (≈ 6.17 µM). Moreover, in [14], the “Leishmania donovani Promastigotes IC50” value worked out at 0.17 ± 0.05 µg/mL and the IC90 stood at 6.33 ± 1.07 µg/mL (≈ 10 µM).
Consider `C[C@@H]1N[C@H](CCCCCCCCCCc2cc(CCCCCCCCCC[C@H]3CC[C@@H](O)[C@@H](C)N3)c[n+]3c2CCC3)CC[C@H]1O` [Compound 5, isoprosopilosidine], for which the concentration for an effect of 90% (IC90) in data set [2] is 24.8 ± 3.7 µg/mL; in data set [4] (PMA transformed THP1 cells), 19 µg/mL; in [14] it was 4.52 ± 0.74 µg/mL. Further, the IC50 in data set [4] (PMA transformed THP1 cells) was determined as 7.92 ± 1.22 µg/mL; in data set [5], 5.87 ± 0.76 µg/mL.
For `C[C@H]1N[C@@H](CCCCCCCCCCC2=C[C@@H](CCCCCCCCCC[C@H]3CC[C@@H](O)[C@@H](C)N3)[C@@H]3CCCN3C2)CC[C@H]1O` [Compound 6, juliprosopine], the “P. falciparum D6 IC50” value in [12] is 0.22 ± 0.025 µg/mL. Also, in data set [2], the “Leishmania donovani Axenic Amastigotes IC50” value amounted to 1.92 ± 0.19 µg/mL and the 90% effect concentration (IC90) is 6.25 ± 0.47 µg/mL (≈ 9.92 µM). In addition, the “P. falciparum W2 IC50” value in data set [13] is 0.38 ± 0.05 µg/mL. In data set [4], this compound registered a half-inhibitory concentration (IC50) of 3.43 ± 0.32 µg/mL (≈ 5.44 µM) and an IC90 of 7.89 ± 1.2 µg/mL (≈ 12.5 µM). For the same compound, the “VERO IC50” value in the data set with VERO cells was 5 µg/mL. Also, in [14], the “Leishmania donovani Promastigotes IC50” value stood at 0.29 ± 0.05 µg/mL and the concentration for an effect of 90% (IC90) came to 1.14 ± 0.21 µg/mL (≈ 1.81 µM).
As for `N=C(N)c1ccc(OCCCCCOc2ccc(C(=N)N)cc2)cc1` [Pentamidine, reference compound], the “Leishmania donovani Axenic Amastigotes IC50” value in data set [2] is 2.09 ± 0.37 µg/mL. The IC90 was 14.7 ± 2.2 µg/mL (≈ 43.2 µM) in data set [2], over 20 µg/mL in [4] (PMA transformed THP1 cells) and 3.86 ± 0.41 µg/mL (≈ 11.3 µM) in data set [14]. The figures for the IC50 in data set [4] (PMA transformed THP1 cells) and in [5] were over 20 µg/mL and 3 µg/mL (≈ 8.81 µM), respectively. In addition, in data set [5] (amastigotes in THP1 macrophage cultures), the “Leishmania donovani Macrophage-Amastigotes IC50” value turned out to be 2.97 ± 0.44 µg/mL. The “Leishmania donovani Promastigotes IC50” value in [14] worked out at 1.06 ± 0.32 µg/mL.
With `NCCc1c[nH]c2ccccc12` [tryptamine], in data set [15], the pKa is reported as 10.2.
